High-throughput results (PubChem)
TAAR1 agonist – human TAAR1 agonists, primary screen, Fluo-8 calcium fluorescence, CHO RD-HGA16 cells. vehicle wells 0%, saturating PEA agonist 100%. actives 0.99% (n = 360,000). activation, % at 3 µM;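 active = activation above the mean activation of all test compounds in the run plus 3 SD, cut at about 38% in these data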
Target sequence (Q96RJ0 whole entry, looked up): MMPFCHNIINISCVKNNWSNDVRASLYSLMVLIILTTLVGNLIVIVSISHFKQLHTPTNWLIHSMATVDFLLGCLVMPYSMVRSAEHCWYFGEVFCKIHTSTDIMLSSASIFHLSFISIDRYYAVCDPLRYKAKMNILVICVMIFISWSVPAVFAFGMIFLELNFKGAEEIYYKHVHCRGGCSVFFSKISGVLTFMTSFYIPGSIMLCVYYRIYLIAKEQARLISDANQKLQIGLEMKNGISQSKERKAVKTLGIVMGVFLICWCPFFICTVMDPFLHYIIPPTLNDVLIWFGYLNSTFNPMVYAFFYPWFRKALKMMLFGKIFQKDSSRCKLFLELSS
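Test system: RD-HGA16 (CHO) cells co-expressing Gα16 and hTAAR1 / Benchmarks: DMSO vehicle as 0%, PEA at EC100 as 100% / Repeats: no replicates (n 1) / Measure: % activation from peak over basal fluorescence ratio, DMSO-to-PEA scaled / Timing: 17-24 h plating, Fluo-8 75 min 37 °C, 30 min RT / Technique: kinetic Fluo-8 calcium fluorescence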
OX1R antag-1 – antagonists of human orexin 1 receptor (OX1R); Orexin/Hypocretin receptor type 1 (Homo sapiens), O43613; actives 1.8% (n = 330,000); OX1R-expressing cells, FRET antagonist read-out; inhibition, % at 6.6 µM; AID 485270, 2010; in the data active = inhibition mostly above about 38%, no sharp cut-off; inactive = mostly below about 40%
OX1R antag-2 – OX1R (HCRTR1) antagonists, primary screen, fluorescence, CHO/OX1R cells, Fluo-8 calcium, orexin A; AID 434989, 2010; Fluo-8 calcium fluorescence; actives 0.43% (n = 330,000); inhibition, % at 5 µM;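 active = inhibition above its plate's threshold, mean inhibition of all tested compounds on the plate plus 3 SD, cut at about 37% in these data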
TAAR1 antag – human TAAR1 antagonists, primary screen, Fluo-8 calcium fluorescence, CHO RD-HGA16 cells; Trace amine-associated receptor 1 (Homo sapiens), Q96RJ0; antagonist; inhibition, % at 3 µM; actives 1.5% (n = 360,000);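 active = inhibition above a per-plate cutoff, the mean inhibition of test compounds on that plate plus 3 SD, cut at about 49% in these data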
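Material: RD-HGA16 CHO cells with stable hTAAR1 and Gα16; Dosing: single nominal final test compound concentration of 3 µM; Schedule: seeding 17-24 h prior, 75-min 37 °C, 30-min RT dye loading; Detection: kinetic Fluo-8 calcium fluorescence measurement; Measure: % inhibition from peak post-agonist over basal fluorescence ratio; Benchmarks: vehicle and agonist controls.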
GPR7 antag – GPR7 receptor antagonists, primary screen, cell-based, fluorescence, single concentration | Neuropeptides B/W receptor type 1 (Homo sapiens), P48145 | GPR7-expressing cells, fluorescence antagonist assay | inhibition, % at 4.4 µM | actives 1.1% (n = 290,000) | AID 1861, 2009; in the data active = inhibition above about 16%, passing the limit was not always enough;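 also: cells stimulated with the agonist NPW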
Target sequence (P48145 whole entry, looked up): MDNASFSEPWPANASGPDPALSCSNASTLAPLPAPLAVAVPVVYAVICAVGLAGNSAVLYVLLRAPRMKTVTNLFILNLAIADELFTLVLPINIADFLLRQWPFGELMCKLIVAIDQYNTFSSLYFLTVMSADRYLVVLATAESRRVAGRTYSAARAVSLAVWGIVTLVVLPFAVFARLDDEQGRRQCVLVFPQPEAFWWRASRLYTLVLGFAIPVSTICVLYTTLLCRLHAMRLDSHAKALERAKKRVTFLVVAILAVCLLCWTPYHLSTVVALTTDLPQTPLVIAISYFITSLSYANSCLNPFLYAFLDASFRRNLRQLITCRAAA
CHO parental Ca – ATP-evoked calcium signal inhibitors, parental CHO, primary screen, counter-screen for OX1R antagonist project, cell-based, fluorescence, Fluo-8 calcium dye; parental CHO-K1, ATP-induced calcium, Fluo-8 fluorescence; inhibition, % at 5.6 µM; actives 0.63% (n = 330,000);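 active = inhibition above that plate's mean sample inhibition plus 3 SD, cut at about 26% in these data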
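Assay system – parental CHO cells · Reagent – ATP stimulus · Detection – intracellular calcium via Fluo-8 no-wash fluorescent dye · Evaluation – percent inhibition of ATP-evoked calcium rise, normalized to controls · Controls – ATP wells versus no-ATP DMSO wells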
GPR7 antag conf – GPR7 receptor antagonists, confirmation, cell-based, fluorescence, single concentration. shares compounds with GPR7 antag. inhibition, % at 4.4 µM. actives 52% (n = 2,400). GPR7-expressing cells, calcium fluorescence antagonist mode; in the data active = inhibition above about 24%;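 also: stimulated with the GPR7 agonist NPW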
MCHR1 antagonist – MCHR1 antagonists in cells, counter-screen for GPR7 antagonist project, cell-based, fluorescence, human. inhibition, % at 4.4 µM. AID 2148, 2009. MCHR1-expressing cells, fluorescence antagonist assay. shares compounds with GPR7 antag. actives 62% (n = 2,400); in the data active = inhibition above about 22%
A number is an active result; i = inactive; nt = not tested or not shown; ! = not confirmed by another sample. Rows were chosen to be rich in hits. Some 4.5% of all compounds tested hit in one or more screens of this group.

SMILES	TAAR1 agonist	OX1R antag-1	OX1R antag-2	TAAR1 antag	GPR7 antag	CHO parental Ca	GPR7 antag conf	MCHR1 antagonist
COc1ccccc1-c1nnc(C2CCN(S(=O)(=O)c3ccc([N+](=O)[O-])cc3)CC2)o1	i	i	i	i	21.2	i	48.2	31.7
c1ccc(Cn2nnnc2C(c2cccs2)N2CCc3ccccc3C2)cc1 (stereo unspecified)	nt	i	i	nt	22.5	i	i	38.8
O=C(Nc1ccccc1)Nc1cccc2ccccc12	i	i	i	i	37	i	i	22
O=S(=O)(NC1CC1)c1ccc(S(=O)(=O)N2CCc3ccccc32)cc1	i	i	i	i	22	i	i	29
CCOC(=O)C(C)Sc1ncnc2c1nnn2-c1ccc(F)cc1 (stereo unspecified)	i	i	i	i	44	i	38	44
CNCCCC12CCC(c3ccccc31)c1ccccc12	i	i	i	i	28!	i	34	29
O=c1oc(Cc2ccccc2)nc2ccccc12	i	i	i	i	i	i	nt	nt
Cc1noc(C)c1CSCC(=O)Nc1nc2ccc(F)cc2s1	i	i	i	i	nt	i	nt	nt
O=C(OCc1ccc(F)cc1)c1cccnc1Cl	i	i	i	i	i	i	nt	nt
O=C(O)CC(NC(=O)C1c2ccccc2Oc2ccccc21)c1ccc(Cl)cc1 (stereo unspecified)	i	i	i	i	35	i	i	i
CCCCCCSc1ccc(-c2nc3ccc(C)cn3c2NCc2ccccc2)cc1	i	i	i	i	nt	i	nt	nt
COc1ccccc1NC(=O)CSc1nc2nc(C)cc(C)c2c(=O)[nH]1	i	i	i	i	i	i	nt	nt
COc1cc2sc3ccc(C#CC4(O)CCCCC4)cc3c(=O)c2cc1OC	i	i	i	i	nt	i	nt	nt
CCOC(=O)c1c(C)[nH]c(C(=O)COC(=O)c2ccc(N3CCCC3=O)cc2)c1C	i	i	i	i	i	i	nt	nt
Oc1ccc(Nc2nnc(-c3ccc(O)cc3)c3ccccc23)cc1	i	i	i	i	39.3	i	53.8	62.5
COc1ccc(-c2cn[nH]c2-c2ccc(OCC(=O)NN)cc2O)cc1OC	i	i	i	i	i	i	nt	nt
COc1cccc(-c2ccc3c(c2)[C@@H]2C[C@H]4[C@@H](CN2CC3)[C@H](C)ON4C)c1	i	nt	nt	i	nt	nt	nt	nt
C[C@H](CO)N1C[C@H](C)[C@H](CN(C)C(=O)Nc2cccc3ccccc23)Oc2ncc(Br)cc2C1=O	i	nt	nt	i	nt	nt	nt	nt
Cc1ccc(C(=O)Nc2ccc(Nc3ccccc3)cc2)c(Cl)c1	i	i	i	i	i	i	nt	nt
CCOC(=O)C(C)Oc1cccc2c(=O)n(CC(=O)NCc3ccccc3)ccc12 (stereo unspecified)	i	i	i	i	21.5	i	i	i
Nc1nc2ccccc2n1/N=C/c1cccnc1	i	i	i	i	i	i	nt	nt
C=CCOc1c(CNC2CCCC2)cc(Cl)cc1OC	i	i	i	i	26	i	i	i
NC1(C(=O)O)CSSC1	i	nt	nt	i	nt	nt	nt	nt
Cc1ccc(-n2c(SCC(=O)N3CC(=O)Nc4ccccc43)nc3ccccc3c2=O)cc1	i	i	i	i	27.2	i	i	i
N#C/C(C(=O)NCCc1ccccc1)=C1/N=C(NC(=O)c2cccs2)c2ccccc21	i	i	i	i	i	i	nt	nt
SMILES	TAAR1 agonist	OX1R antag-1	OX1R antag-2	TAAR1 antag	GPR7 antag	CHO parental Ca	GPR7 antag conf	MCHR1 antagonist
Cc1cccn2c(CN(C)CCC3CCCCO3)c(C(=O)N3CCCCC3)nc12 (stereo unspecified)	i	i	i	i	38.1	i	i	i
Clc1ccc(CN=C(Nc2ccccc2)NC2CCCCC2)cc1	i	i	i	i	40	i	57	45
O=S(=O)(Nc1cccc(-c2cn3c(n2)SCC3)c1)c1ccc(F)cc1F	i	i	i	i	24.9	i	i	i
COC(=O)c1cc(NC(=O)Nc2cccc(Cl)c2)ccc1Cl	i	50	46	60	33	i	52	77
O=C(Nc1cccc(Cl)c1)Nc1cccc(Cl)c1	i	92	39	i	21	74	46	64
O=C(C1CCN(c2ncnc3c2nc2n3CCCCC2)CC1)N1CCN(c2ccccc2F)CC1	i	i	i	i	i	i	nt	nt
CC(=O)NNc1ncnc2ccccc12	i	i	i	i	i	i	nt	nt
Cc1ccc(OCc2nc(C#N)c(N3CCN(Cc4ccccc4)CC3)o2)cc1	i	i	i	i	43	i	44	51
CC(C)Nc1nc(NCCN2CCNC2=O)c2sccc2n1	i	nt	nt	i	nt	nt	nt	nt
O=C(CCS(=O)(=O)c1cccc2nsnc12)N1CCN(Cc2ccc3c(c2)OCO3)CC1	i	i	i	i	i	i	nt	nt
NC(=O)c1c(N)sc2c1CCCC2	i	i	i	i	22.9	i	i	i
COc1ccc(NC(=O)c2ccc(CNS(=O)(=O)c3cccc(OC)c3)cc2)cc1	i	i	i	i	i	i	nt	nt
COc1ccc(OC)c(/C=C/C(=O)N2CCN(S(=O)(=O)c3ccc(C)cc3C)CC2)c1	i	i	i	i	nt	i	nt	nt
CN1OC[C@@H]2CN(C(=S)Nc3cc(C(F)(F)F)cc(C(F)(F)F)c3)[C@H](c3ccccc3Br)C[C@@H]21	i	nt	nt	i	nt	nt	nt	nt
CN(CC(=O)NCC(=O)Nc1ccc(F)c(F)c1F)C1CCS(=O)(=O)C1 (stereo unspecified)	i	i	i	i	nt	i	nt	nt
O=C(NC1CCCC1)C(c1ccsc1)N(Cc1ccco1)C(=O)Cc1cccs1 (stereo unspecified)	i	i	i	i	44	i	43	31
O=C(C(=O)N1CCC(CNC(=O)c2sc3ccccc3c2Cl)CC1)c1cccs1	i	nt	nt	i	nt	nt	nt	nt
